Published values pooled from the literature.
Compare with care: the assays were run in different laboratories.

CC(C)C[C@@H]1CCO[C@@H]2[C@H](CN[C@@H]2C(=O)N[C@H]2[C@H]3O[C@H](SCC/C=C\[C@H]2C)[C@H](O)[C@@H](O)[C@H]3O)C1 — half-life (mouse, plasma; intravenous, 3 mg/kg, single dose): 4.66 h
Cc1cc(-c2ccnc3[nH]cc(F)c23)cc(F)c1[C@@]1(O)[C@H](C)CN(C2CCS(=O)(=O)CC2)C[C@@H]1C — half-life (male CD-1 mouse, plasma; intravenous, 1 mg/kg): 2.6 h
CC(C)(C)c1sc2ncnc(Oc3c(F)cccc3OC(F)(F)F)c2c1-c1ccc(Cl)cc1 — half-life (mouse, plasma; intravenous, 1 mg/kg): 2.49 h
COc1ccc(C[C@H](NC(=O)[C@H](C)NC(=O)CN2CCOCC2)C(=O)N[C@@H](Cc2ccccc2)C(=O)C2(C)CO2)cc1 (stereo in doubt) — half-life (mouse, plasma; intravenous, 20 mg/kg, single dose): 7.9 h
CN(C)C(=O)c1cc2cnc(Nc3ccc(-c4ccc5c(=O)cc(N6CCOCC6)oc5c4)cc3)nc2n1C1CCCC1.Cl — half-life (BALB/c mouse, plasma; oral, 20 mg/kg): 4.6 h
NCc1ccc(-c2nn(Cc3ccccc3)c3ccccc23)o1 — half-life (male CD-1 mouse, plasma; oral, 10 mg/kg): 1.74 h
COc1cc(C2C3=C(COC3=O)N(CCO)c3cc4c(cc32)CCC4)cc(OC)c1OC (stereo not shown) — half-life (female C57BL/6 mouse, plasma; intraperitoneal, 50 mg/kg): 5.2 h
NCc1ccc(-c2nn(Cc3ccncc3)c3ccccc23)o1 — half-life (male CD-1 mouse, plasma; intraperitoneal, 30 mg/kg): 5.69 h
CCCC[C@@H](NC(=O)[C@@H](Cc1cn(C(=O)OC)c2ccccc12)NC(=O)[C@H](CC(C)(C)C)NC(=O)N1[C@H](C)CCC[C@@H]1C)C(=O)O — half-life (male CD-1 mouse, plasma; intravenous, 3 mg/kg): 0.68 h
OCc1ccc(-c2nn(Cc3ccccc3)c3ccccc23)o1 — half-life (male CD-1 mouse, plasma; intravenous, 5 mg/kg): 1.39 h
Cc1ncsc1-c1ccc([C@H](CC(=O)N2CC3(C2)CN(c2ccc(C#Cc4ccc(C(=O)N5CCC(n6cc(-c7ccc8c(c7)CCN8C(=O)Cc7cccc(OC(F)(F)F)c7)c7c(N)ncnc76)CC5)cc4)cn2)C3)NC(=O)[C@@H]2C[C@@H](O)CN2C(=O)[C@@H](NC(=O)C2(F)CC2)C(C)(C)C)cc1 — half-life (male C57BL/6 mouse, plasma; intravenous, 1 mg/kg): 5.9 h
Cc1ccc(OCC(=O)N[C@@H](Cc2c[nH]c3ccccc23)C(=O)OC(C)C)cc1 — half-life (male Sprague-Dawley mouse, plasma; oral, 20 mg/kg): 6.1 h
Cc1ccc2c(c1)C(=O)[C@]1(O)CCN(c3ccc4nc(C)ccc4c3)C1=N2.Cl — half-life (mouse, brain; subcutaneous, 5 mg/kg): 10.5 h
Cc1ncsc1-c1ccc([C@H](CC(=O)N2CCN(c3ccc(C#Cc4ccc(C(=O)N5CCC(n6cc(-c7ccc8c(c7)CCN8C(=O)Cc7cccc(OC(F)(F)F)c7)c7c(N)ncnc76)CC5)cc4)cn3)CC2)NC(=O)[C@@H]2C[C@@H](O)CN2C(=O)[C@@H](NC(=O)C2(F)CC2)C(C)(C)C)cc1 — half-life (male C57BL/6 mouse, plasma; intravenous, 1 mg/kg): 7.3 h
Cc1[nH]c(C)c(S(=O)(=O)Nc2ccc(C(F)(F)F)c(Cl)c2)c1C(=O)N1CCC(F)(F)C1 — half-life (male CD-1 mouse, brain; intraperitoneal, 40 mg/kg): 3.65 h
COC1=CC(c2ccc[nH]2)=N/C1=C\c1[nH]c(Cc2ccc(OC(F)(F)F)cc2)cc1Cc1ccc(OC(F)(F)F)cc1 — half-life (male CD-1 mouse, liver; oral, 40 mg/kg, single dose): 7.62 h
